Measured values as given in ChEMBL document CHEMBL2375290, “Nonclassical antifolates, part 3: synthesis, biological evaluation and molecular modeling study of some new 2-heteroarylthio-quinazolin-4-ones” (Eur J Med Chem, 2013).
Values after ≈ are worked out from the molar mass of the structure shown.

Legend:
Bacillus subtilis [1] = test: Antimicrobial activity against Bacillus subtilis at 200 ug after 24 hrs by agar disc diffusion method; type: functional; details: read-out: DIZ
Micrococcus luteus = test: Antimicrobial activity against Micrococcus luteus at 200 ug after 24 hrs by agar disc diffusion method; type: functional; details: read-out: DIZ
Staphylococcus aureus = test: Antimicrobial activity against Staphylococcus aureus at 200 ug after 24 hrs by agar disc diffusion method; type: functional; details: read-out: DIZ
Escherichia coli = test: Antimicrobial activity against Escherichia coli at 200 ug after 24 hrs by agar disc diffusion method; type: functional; details: read-out: DIZ
Pseudomonas aeruginosa = test: Antimicrobial activity against Pseudomonas aeruginosa at 200 ug after 24 hrs by agar disc diffusion method; type: functional; details: read-out: DIZ
Dihydrofolate reductase = molecular target: T1, Dihydrofolate reductase (Bos taurus, UniProt P00376); test: Inhibition of bovine DHFR after 2 mins by spectrophotometry
T1 sequence (P00376 whole entry): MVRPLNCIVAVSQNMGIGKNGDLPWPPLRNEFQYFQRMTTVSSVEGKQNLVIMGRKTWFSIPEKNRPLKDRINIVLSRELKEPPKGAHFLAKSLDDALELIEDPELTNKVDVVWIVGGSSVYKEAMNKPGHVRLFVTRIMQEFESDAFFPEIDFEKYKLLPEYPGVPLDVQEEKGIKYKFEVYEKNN

Bacillus subtilis [2] = test: Antimicrobial activity against Bacillus subtilis after 24 hrs by micro-dilution susceptibility method; type: functional
In short: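 Broth microdilution in Müller-Hinton broth against S. aureus IFO 3060, B. subtilis IFO 3007, E. coli IFO 3301 and P. aeruginosa IFO 3448. These are the same standard strains used in the disc-diffusion primary screen. Compounds were solubilized in DMSO. MIC recorded as the minimal inhibitory concentration.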

Structure (SMILES) | zone of inhibition at 200 µg/disc (Bacillus subtilis [1]) [mm] | zone of inhibition at 200 µg/disc (Micrococcus luteus) [mm] | zone of inhibition at 200 µg/disc (Staphylococcus aureus) [mm] | zone of inhibition at 200 µg/disc (Escherichia coli) [mm] | zone of inhibition at 200 µg/disc (Pseudomonas aeruginosa) [mm] | IC50 (Dihydrofolate reductase) [µM] | MIC (Bacillus subtilis [2]) [µg/mL]
CCOC(=O)c1nc(N)sc1Sc1nc2ccc(Cl)cc2c(=O)n1-c1ccccc1 | 8 | 8 | 8 | 8 | 8 | 3 | –
CCOC(=O)c1nc(N)sc1Sc1nc2cc(OC)c(OC)cc2c(=O)n1-c1ccccc1 | 8 | 8 | 8 | 8 | 8 | 0.3 | –
O=C(O)c1ccc([N+](=O)[O-])cc1Sc1nc2ccc(Cl)cc2c(=O)n1-c1ccccc1 | 20 | 8 | 14 | 8 | 8 | 10 | 4 (≈ 8.81 µM)
O=C(O)c1ccc([N+](=O)[O-])cc1Sc1nc2ccc(Cl)cc2c(=O)n1Cc1ccccc1 | 15 | 8 | 8 | 8 | 8 | 8 | –
Cc1ccc2nc(Sc3cc([N+](=O)[O-])ccc3C(=O)O)n(Cc3ccccc3)c(=O)c2c1 | 8 | 8 | 8 | 8 | 8 | 12 | –
COc1cc2nc(Sc3cc([N+](=O)[O-])ccc3C(=O)O)n(Cc3ccccc3)c(=O)c2cc1OC | 8 | 8 | 18 | 8 | 8 | 3 | –
